Data: PubChem BioAssay AID652075 (The Scripps Research Institute Molecular Screening Center, 2013)
Calls of active or inactive are those of the source.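 Rule for the calls: active = hERG binding inhibition of 50% or more, or stimulation of 50% or more, shown as inhibition of -50% or lower; inactive = the rest.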

Biological target: Voltage-gated inwardly rectifying potassium channel KCNH2 (Homo sapiens) (UniProt Q12809)
Assay: KCNH2 channel binding inhibition – biochemical, radiometric, counter-screen for OPRK1 antagonist project, late-stage follow-up (AID 652075)
Details: hERG radioligand binding displacement, CEREP; at 10 µM; active compounds read high
In short: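 Material: hERG radioligand binding / Probe or stimulus: radiolabelled ligand, excess unlabelled ligand for nonspecific binding / Compound dosing: 10 µM single dose / Detection: radioligand binding / Read-out: % inhibition of control specific binding / Control set: nonspecific binding with excess unlabelled ligand / Repeats: duplicate measurements per compound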

Chain of Voltage-gated inwardly rectifying potassium channel KCNH2 (Homo sapiens) (Q12809 whole entry, looked up): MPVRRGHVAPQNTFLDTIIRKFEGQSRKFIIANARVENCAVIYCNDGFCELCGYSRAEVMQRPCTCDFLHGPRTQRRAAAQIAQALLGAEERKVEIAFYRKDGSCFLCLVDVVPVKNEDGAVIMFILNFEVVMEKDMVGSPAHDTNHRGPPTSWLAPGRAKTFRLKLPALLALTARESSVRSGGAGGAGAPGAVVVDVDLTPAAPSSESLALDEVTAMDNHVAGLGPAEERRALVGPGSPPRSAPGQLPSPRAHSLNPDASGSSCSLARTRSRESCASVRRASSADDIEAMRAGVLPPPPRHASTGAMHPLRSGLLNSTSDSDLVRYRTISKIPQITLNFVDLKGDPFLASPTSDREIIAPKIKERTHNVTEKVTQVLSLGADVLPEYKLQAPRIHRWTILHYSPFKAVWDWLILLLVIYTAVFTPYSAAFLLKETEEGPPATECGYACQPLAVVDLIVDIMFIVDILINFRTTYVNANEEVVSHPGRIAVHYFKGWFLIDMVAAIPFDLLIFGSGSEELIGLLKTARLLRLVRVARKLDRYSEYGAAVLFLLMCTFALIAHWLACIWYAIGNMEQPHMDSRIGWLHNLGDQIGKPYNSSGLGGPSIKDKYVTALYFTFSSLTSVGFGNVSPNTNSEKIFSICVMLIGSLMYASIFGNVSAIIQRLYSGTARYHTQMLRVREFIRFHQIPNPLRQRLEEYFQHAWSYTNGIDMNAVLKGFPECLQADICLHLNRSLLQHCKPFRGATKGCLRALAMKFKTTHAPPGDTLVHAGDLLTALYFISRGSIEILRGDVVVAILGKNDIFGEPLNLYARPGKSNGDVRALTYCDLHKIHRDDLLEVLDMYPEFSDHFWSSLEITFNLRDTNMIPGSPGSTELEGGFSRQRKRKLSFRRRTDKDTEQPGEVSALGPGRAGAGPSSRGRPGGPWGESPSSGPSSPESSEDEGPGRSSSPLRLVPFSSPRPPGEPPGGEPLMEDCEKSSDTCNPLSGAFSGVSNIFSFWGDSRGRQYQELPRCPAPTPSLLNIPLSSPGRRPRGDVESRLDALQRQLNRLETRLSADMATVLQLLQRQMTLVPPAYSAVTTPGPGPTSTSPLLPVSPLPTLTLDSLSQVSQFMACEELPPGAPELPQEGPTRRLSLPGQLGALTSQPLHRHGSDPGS

COC(=O)c1cc(Br)cnc1N1CCC(NC2CCCCC2)C(O)C1 (stereo unspecified)
inhibition: 39.3% (inactive)
